Activity calls are given as the source filed them. No cut-off for these calls is given here.
Key:
Tyrosinase = target: T1, Tyrosinase (Agaricus bisporus, UniProt O42713); assay: Inhibition of diphenolase activity of mushroom tyrosinase preincubated with compound for 10 mins before addition of L-DOPA as substrate by spectrophotometric analysis
T1 sequence (O42713 whole entry): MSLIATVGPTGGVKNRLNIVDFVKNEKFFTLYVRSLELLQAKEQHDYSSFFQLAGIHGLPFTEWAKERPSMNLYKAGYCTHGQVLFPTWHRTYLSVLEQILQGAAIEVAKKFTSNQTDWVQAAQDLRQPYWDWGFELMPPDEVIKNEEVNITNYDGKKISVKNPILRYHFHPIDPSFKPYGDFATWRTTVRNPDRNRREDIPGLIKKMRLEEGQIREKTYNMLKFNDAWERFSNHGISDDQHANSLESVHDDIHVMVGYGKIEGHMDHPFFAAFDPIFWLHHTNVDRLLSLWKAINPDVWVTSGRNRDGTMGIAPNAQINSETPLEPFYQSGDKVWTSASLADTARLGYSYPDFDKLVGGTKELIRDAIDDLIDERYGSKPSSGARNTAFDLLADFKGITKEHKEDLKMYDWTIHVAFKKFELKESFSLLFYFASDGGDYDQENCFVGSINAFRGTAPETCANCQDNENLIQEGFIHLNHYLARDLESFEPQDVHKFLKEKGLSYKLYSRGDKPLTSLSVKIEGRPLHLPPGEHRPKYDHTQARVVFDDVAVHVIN
Method in brief: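 Diphenolase activity of mushroom tyrosinase was measured with L-DOPA as substrate at 25 °C. IC50 was taken from logarithmic concentration–inhibition curves of at least eight points, as the mean of three experiments.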

[1] = target: T2, Tyrosinase (Agaricus bisporus) (UniProt O42713); assay: Inhibition of diphenolase activity of mushroom tyrosinase at 50 mM preincubated with compound for 10 mins before addition of L-DOPA as substrate by spectrophotometric analysis
T2 sequence (whole entry): T1 sequence (O42713 whole entry)
Method in brief: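 Mushroom tyrosinase diphenolase activity was measured on L-DOPA at 25 °C. Compounds were scored for activity at a single fixed concentration.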

Row | SMILES | IC50 (Tyrosinase) [mM] | inhibition [1]
1 | CC(=O)C1=C(C)NC(=S)NC1c1ccccc1O (configuration not stated) | 16.2 | 
2 | CC(=O)C1=C(C)NC(=O)NC1c1ccccc1 (configuration not stated) |  | inactive
3 | COc1ccc(C2NC(=S)NC(C)=C2C(C)=O)cc1 (configuration not stated) | 25.1 | 
4 | CCO/N=C(\C)C1=C(C)NC(=O)NC1CC (configuration not stated) |  | inactive
5 | CCC1NC(=S)NC(C)=C1C(C)=O (configuration not stated) | 10.7 | 
6 | COc1cc(C2NC(=O)NC(C)=C2C(C)=O)ccc1O (configuration not stated) |  | inactive
7 | COc1ccc(C2NC(=O)NC(C)=C2C(C)=O)cc1 (configuration not stated) |  | inactive
8 | CCC1NC(=O)NC(C)=C1C(C)=O (configuration not stated) |  | inactive
9 | CC(=O)C1=C(C)NC(=O)NC1c1ccccc1O (configuration not stated) |  | inactive
10 | COc1cc(C2NC(=S)NC(C)=C2C(C)=O)ccc1O (configuration not stated) | 20.1 | 

The remaining lines, values ahead:

Row | IC50 (Tyrosinase) [mM] | inhibition [1] | SMILES
11 | 5.69 |  | O=C1NC(=S)S/C1=C\c1ccc(OCCO)c(OCCO)c1
12 |  | inactive | CC(=O)C1=C(C)NC(=O)NC1c1ccc(O)cc1 (configuration not stated)
13 | 0.56 |  | O=C1NC(=S)S/C1=C\c1ccc(OCCO)cc1
14 | 11.1 |  | COc1cc(/C=C2\SC(=S)NC2=O)ccc1O
15 | 12.3 |  | CC(=O)C1=C(C)NC(=S)NC1c1ccc(O)cc1 (configuration not stated)
16 | 10.1 |  | O=C1NC(=S)S/C1=C\c1ccc(O)cc1
17 | 9.55 |  | O=C1NC(=S)S/C1=C\c1ccccc1O

Reference: ChEMBL document CHEMBL1759867, “Evaluation of dihydropyrimidin-(2H)-one analogues and rhodanine derivatives as tyrosinase inhibitors” (Bioorg Med Chem Lett, 2011)
